Structures are written as SMILES. Several values for one entry are separate records, joined by “and”; a condition that tells them apart may be missing. Equal values may be shown once. Read-outs that look alike come from different tables or passages of the source.

In one series the test system is GBM10 spheroids. Kind of series: 3-D spheroid viability assay, GBM10. It is filed as cell-based, human. The note with it: for activity in spheroids (in words): concentration-dependent.
In series [1] the test system is GBM43 spheroids. Kind of series: 3-D spheroid viability assay, GBM43. It is filed as cell-based, human. The settings on record: for activity in spheroids (in words): concentration-dependent.
Another series deals with SJ-GBM2 spheroids. Put plainly: 3-D spheroid viability assay, SJ-GBM2. In kind it is cell-based, human. The note with it: for activity in spheroids (in words): concentration-dependent.
Another series concerns Panc10.05 (Pa16C). Kind of series: PDAC 3-D spheroid model, Panc10.05. It is filed as cell-based. The settings on record: Homo sapiens, Panc1005, read-out: IC50 (cell viability). An outline of the steps: (§1)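 TdTomato-transduced PDAC cells, kept under 10 passages, were seeded at 1,000 cells/well in ultralow-adherence plates. Medium held 3% reduced-growth-factor Matrigel and 5% FBS. Spheroids were treated on days 4 and 8, and red fluorescence was read on day 12. Percent viability was taken versus media control (mean ± s.d., n = 3). Relative IC50 came from a four-parameter logistic fit by non-linear least squares.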

The test system of series [2] is brain microvascular endothelial cells (BMECs). Kind of series: Effect on brain microvascular endothelial cells, 48 h exposure. It is filed as cell-based. The note with it: Endothelial cell, read-out: IC50 (effect on BMECs).
Another series has as its target GAPDH (Homo sapiens, UniProt P04406). Kind of series: Cellular thermal shift assay. It is filed as binding. The settings on record: GBM43 cells, concentration-dependent, heated to 45 °C. The method, boiled down: (§2)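 GBM43 cells were exposed to varying concentrations of test compound, then heated to 45 °C. Protein remaining soluble was detected with target-specific antibodies. GAPDH was probed as a control for non-specific binding.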

The target in series [3] is T1, RACK1 (Homo sapiens, UniProt P63244). Put plainly: Thermal proteome profiling in GBM43 cells. In kind it is binding. The settings on record: 10 μM, six temperatures 37-60 °C, cutoff ΔTm ≥ 3 °C. An outline of the steps: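 GBM43 cells in PBS with protease inhibitors were treated 1 h at 37 °C with 10 µM test compound or DMSO. Fractions of 5 × 10⁶ cells were heated 3 min at 37, 40, 45, 50, 55 or 60 °C, then freeze-thaw lysed and spun at 100,000 × g. Soluble proteins were trypsin-digested and quantified by label-free LC-MS/MS. iBAQ-based melting curves gave ΔTm (treatment − vehicle), with a ≥3.0 cutoff.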

A further series relates to astrocytes. Put plainly: Astrocyte monolayer cell proliferation assay. It is filed as cell-based, human. The note with it: 2-D monolayer assay, up to 100 μM, 3 days. The method, boiled down:
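Primary human fetal astrocytes were seeded at 8 × 10³/well in DMEM with 10% FBS and 1% penicillin/streptomycin. They were incubated 3 days with DMSO or test compound. MTS reagent was then added and incubated 1 h at 37 °C, and absorbance was read at 490 nm. Run in triplicate.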

The test system of a further series is CD34+ progenitor cells. Put plainly: Colony-forming unit. In kind it is cell-based, human. The note with it: colony formation assay, up to 100 μM, day 14. An outline of the steps:
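Purified human umbilical cord blood CD34+ cells were incubated with test compound. They were plated with compound at 2 × 10³ cells per 35 mm dish in MethoCult H4434. Clonogenic progenitor colonies were counted by light microscopy on day 14 after exposure. IC50 came from dose-response curves.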

For another series, the system named is Pa02C. Kind of series: PDAC 3-D spheroid model, Pa02C. It is filed as cell-based, human. The note with it: Pa02C PDAC spheroids, concentration-dependent. The method, boiled down: as §1
In series [4] the test system is brain microvascular endothelial cells (BMECs). Put plainly: Matrigel-based tube formation assay. The note with it: Endothelial cell, 8 h, read-out: IC50 (tube formation). An outline of the steps: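 Primary brain microvascular endothelial cells, 15,000 per well in EGM-2, were seeded on Matrigel pre-solidified 20 min at 37 °C. Test compound was added in DMSO. Tubes were observed every 2 h by brightfield and imaged at 8 h. Total tubule length from six images per treatment was normalised to DMSO. Treatments were compared to DMSO by one-way ANOVA with Dunnett's test.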

The subject of the next series is Panc198 (Pa20C). Kind of series: PDAC 3-D spheroid model, Panc198. It is filed as cell-based, human. The settings on record: Panc198 PDAC spheroids, concentration-dependent. The method, boiled down:
as §1

A short description of series [5]: Stability in buffer by HPLC. In kind it is physicochemical.
The target in series [6] is T1, RACK1. Kind of series: Cellular thermal shift assay. It is filed as binding. The settings on record: GBM43 cells, concentration-dependent, 6 h treatment, heated to 45 °C, vs DMSO. An outline of the steps:
as §2

The test system of series [7] is GBM43 spheroids. The note with it: read-out: IC50 (cell viability); GBM43, standard-of-care comparison; cited from earlier work.

Chain of GAPDH (P04406 whole entry): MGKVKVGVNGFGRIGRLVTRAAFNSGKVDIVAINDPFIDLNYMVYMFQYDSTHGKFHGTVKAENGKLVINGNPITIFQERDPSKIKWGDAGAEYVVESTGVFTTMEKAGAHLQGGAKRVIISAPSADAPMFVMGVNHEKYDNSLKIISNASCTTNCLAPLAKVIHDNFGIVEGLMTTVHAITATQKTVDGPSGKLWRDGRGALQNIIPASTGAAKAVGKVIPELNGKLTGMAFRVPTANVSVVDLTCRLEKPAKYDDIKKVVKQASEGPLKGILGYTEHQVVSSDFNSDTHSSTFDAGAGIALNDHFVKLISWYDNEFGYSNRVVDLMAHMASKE

Consider `COc1cc2c(cc1NC(=O)C1CCC(=O)N1Cc1ccc(C)cc1)oc1ccccc12` (stereo not shown) [Compound 23, N-(2-Methoxydibenzo[b,d]furan-3-yl)-1-(4-methylbenzyl)-5-oxopyrrolidine-2-carboxamide], for which the “activity in spheroids (in words)” value in the series on GBM10 spheroids and with GBM43 spheroids [1] (GBM43 spheroids) was “loss of activity” throughout.
For `O=NN(CCCl)C(=O)NC1CCCCC1` [CCNU, lomustine, reference compound], the “inhibition of cell viability” value in the series with GBM10 spheroids (at 100 μM) is “about 50%”; with GBM43 spheroids [1] (GBM43 spheroids, at 100 μM), “about 50%”.
For the molecule `COc1cc2c(cc1NC(=O)C1CCC(=O)N1S(=O)(=O)c1ccc(C)cc1)oc1ccc(Cl)cc12` (stereo not shown) [Compound 26, N-(8-Chloro-2-methoxydibenzo[b,d]furan-3-yl)-5-oxo-1-tosylpyrrolidine-2-carboxamide], the “activity in spheroids (in words)” value with GBM10 spheroids, in the series on GBM43 spheroids [1] (GBM43 spheroids) and with SJ-GBM2 spheroids was “no activity” in each case.
Usually IC50 stands for the point on the concentration scale where inhibition reaches its midpoint. As for `COc1cc2c(cc1NC(=O)C1CCC(=O)N1S(=O)(=O)c1ccc(C)cc1)oc1ccccc12` (stereo not shown) [Compound 1, N-(2-Methoxydibenzo[b,d]furan-3-yl)-5-oxo-1-tosylpyrrolidine-2-carboxamide], the IC50 with Panc10.05 (Pa16C) was 26 ± 5.9 µM; in series [2], 3.5 µM; in series [4], about 100 nM; in the series with GBM43 spheroids [1] (Homo sapiens, 120 h, read-out: IC50 (cell viability)), 3.7 ± 0.1 µM. Moreover, the “GAPDH abundance after heating (CETSA)” value on GAPDH is reported as “no difference in protein abundance”. Further, the “thermal shift of RACK1 (ΔTm)” value on RACK1 [3] is “significant thermal shift”. In the series with astrocytes, the “effect on cell viability of astrocytes” value is given as “no effect”. In the series on CD34+ progenitor cells, the “effect on cell viability of CD34+ cells” value is given as “no effect”. The “activity in spheroid model” value in the series with Pa02C and with Panc198 (Pa20C) was “no activity” in each case. In the series with GBM43 spheroids [1] (GBM43 spheroids, single concentration 25 μM), the “inhibition of cell viability” value worked out at 90%. Moreover, the “stability following incubation in buffer” value in [5] is listed as “stable”.
Take `COc1cc2c(cc1NC(=O)C1CCC(=O)N1)oc1ccccc12` (stereo not shown) [Compound 24, N-(2-Methoxydibenzo[b,d]furan-3-yl)-5-oxopyrrolidine-2-carboxamide]: the “activity in spheroids (in words)” value with GBM10 spheroids and in the series with GBM43 spheroids [1] (GBM43 spheroids) was “loss of activity” each time.
As for `COc1cc2c(cc1NC(=O)C1CCC(=O)N1S(=O)(=O)c1ccc(C(F)(F)F)cc1)oc1ccccc12` (stereo not shown) [Compound 25, N-(2-Methoxydibenzo[b,d]furan-3-yl)-5-oxo-1-((4-(trifluoromethyl)phenyl)sulfonyl)pyrrolidine-2-carboxamide], the “fold decrease in IC50 compared to 1” value in the series with GBM10 spheroids, in the series with GBM43 spheroids [1] (GBM43 spheroids) and with SJ-GBM2 spheroids was about 10 fold each time.
Regarding `COc1cc2c(cc1NC(=O)C1CCCN1S(=O)(=O)c1ccc(C)cc1)oc1ccccc12` (stereo not shown) [Compound 22, N-(2-Methoxydibenzo[b,d]furan-3-yl)-1-tosylpyrrolidine-2-carboxamide], the “RACK1 abundance after heating (CETSA)” value on RACK1 [6] is on record as “did not affect protein abundance”. Further, the “activity in spheroids (in words)” value with GBM10 spheroids and in the series with GBM43 spheroids [1] (GBM43 spheroids) was “loss of activity” each time.
For `Cn1nnc2c(C(N)=O)ncn2c1=O` [temozolomide], in the series on GBM43 spheroids [7], the IC50 was 244 µM and ~250 µM.
Turning to `COc1cc2c(cc1NC(=O)C1CCC(=O)N1S(=O)(=O)c1ccc(C)cc1)oc1cc(Cl)ccc12` (stereo not shown) [Compound 27, N-(7-Chloro-2-methoxydibenzo[b,d]furan-3-yl)-5-oxo-1-tosylpyrrolidine-2-carboxamide], the “activity in spheroids (in words)” value in the series with GBM10 spheroids, in the series with GBM43 spheroids [1] (GBM43 spheroids) and in the series on SJ-GBM2 spheroids was “no activity” in each case.

(Values after paper PMC7919753 (ACS chemical biology, 2020).)
